Results: ChEMBL document CHEMBL1134340, “GnRH antagonists: a new generation of long acting analogues incorporating p-ureido-phenylalanines at positions 5 and 6” (J Med Chem, 2001)
pIC50: −log10 of the molar value. Where a SMILES comes first, the peptide text is derived from it. [ ]: non-standard residue; d: D form. d(hArg(Et2)) = CCN=C(NCC)NCCCC[C@@H](N)C(=O)O; hArg(Et2) = CCN=C(NCC)NCCCC[C@H](N)C(=O)O; dPhe(4-Cl) = N[C@H](Cc1ccc(Cl)cc1)C(=O)O; d2Nal = N[C@H](Cc1ccc2ccccc2c1)C(=O)O; Lys(iPr) = CC(C)NCCCC[C@H](N)C(=O)O; NMeY = CN[C@@H](Cc1ccc(O)cc1)C(=O)O; d3Pal = N[C@H](Cc1cccnc1)C(=O)O

How the values were obtained:
[1] = target: T1, Gonadotropin-releasing hormone receptor (Homo sapiens, UniProt P30968); experiment: Antagonism of human GnHR receptor, determined in a reporter gene assay in HEK293 cells; assay type: functional, cell-based
T1 sequence (P30968 whole entry): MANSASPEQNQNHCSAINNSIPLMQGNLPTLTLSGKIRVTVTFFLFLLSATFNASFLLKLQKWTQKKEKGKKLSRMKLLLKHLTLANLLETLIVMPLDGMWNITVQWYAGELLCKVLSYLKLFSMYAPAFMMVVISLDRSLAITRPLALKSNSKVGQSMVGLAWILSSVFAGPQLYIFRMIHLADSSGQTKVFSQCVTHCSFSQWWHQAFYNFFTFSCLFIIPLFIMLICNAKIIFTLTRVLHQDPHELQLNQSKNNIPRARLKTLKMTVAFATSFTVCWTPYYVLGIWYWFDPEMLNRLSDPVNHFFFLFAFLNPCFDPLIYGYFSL
How it was run: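 HEK293 cells stably expressing cloned human GnRH receptor plus luciferase reporter under LH alpha subunit promoter, plated 24 h before assay. Compound in 1% DMSO added 10 min at 37 °C, then GnRH at 3 nM final; 5 h incubation, luciferase luminescence read. Six concentrations in duplicate; blank-subtracted cps as % of GnRH control; mean of two determinations.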

[2] = target: T1, Gonadotropin-releasing hormone receptor; experiment: Competitive antagonism of GnRH-induced response in the reporter gene assay; assay type: functional; conditions: read-out: pA2 (converted)
How it was run: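 Same HEK293 human GnRH receptor luciferase reporter cells. Seven-point GnRH curve (10 µM to 10 pM final) run in duplicate without or with four to five increasing compound concentrations (10 min preincubation, 37 °C), then 5 h and luminescence. GnRH EC50 at each level by four-parameter logistic fit, giving pA2; mean of two determinations in duplicate.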

Rattus norvegicus = species on record: Rattus norvegicus; experiment: Compound was tested for inhibition of Leutenizing hormone release at 72 hours (long duration) in castrated male rat assay; assay type: functional; set-up: concentration or dose not given beside the values
How it was run: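 Male Sprague-Dawley rats (180-200 g), castrated under ether 10 days earlier, 5 per group. 50 µg/rat given sc in 100 µL 40 mM phosphate buffer with 0.1% BSA and 0.6% DMSO; acyline run as internal standard. Tail blood taken predose and at 24, 48, 72, 96 (sometimes 120) h; plasma LH by RIA. Duration classed by >80% LH inhibition at each time.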

CC(=O)NCc1ccc(C[C@@H](NC(=O)[C@H](Cc2ccc(NC(=O)[C@H]3CC(=O)NC(=O)N3)cc2)NC(=O)[C@H](CO)NC(=O)[C@@H](Cc2cccnc2)NC(=O)[C@@H](Cc2ccc(Cl)cc2)NC(=O)[C@@H](Cc2ccc3ccccc3c2)NC(C)=O)C(=O)N[C@@H](CC(C)C)C(=O)N[C@@H](CCCCNC(C)C)C(=O)N2CCC[C@H]2C(=O)N[C@H](C)C(N)=O)cc1 [listing 1 of 2 here]
pIC50 [1]: 8.15
Kb [2]: 1.58 nM

CNC(=O)NCc1ccc(C[C@@H](NC(=O)[C@H](Cc2ccc(NC(=O)[C@@H]3CC(=O)NC(=O)N3)cc2)NC(=O)[C@H](CO)NC(=O)[C@@H](Cc2cccnc2)NC(=O)[C@@H](Cc2ccc(Cl)cc2)NC(=O)[C@@H](Cc2ccc3ccccc3c2)NC(C)=O)C(=O)N[C@@H](CC(C)C)C(=O)N[C@@H](CCCCNC(C)C)C(=O)N2CCC[C@H]2C(=O)N[C@H](C)C(N)=O)cc1
pIC50 [1]: 8.10
Kb [2]: 0.794 nM

CCNC(=O)[C@@H]1CCCN1C(=O)[C@H](CCCCNC(C)C)NC(=O)[C@H](CC(C)C)NC(=O)[C@@H](Cc1ccc(NC(N)=O)cc1)NC(=O)[C@H](Cc1ccc(NC(=O)[C@@H]2CC(=O)NC(=O)N2)cc1)NC(=O)[C@H](CO)NC(=O)[C@@H](Cc1cccnc1)NC(=O)[C@@H](Cc1ccc(Cl)cc1)NC(=O)[C@@H](Cc1ccc2ccccc2c1)NC(C)=O
Inhibition (Rattus norvegicus): >80%

CC(=O)Nc1ccc(C[C@@H](NC(=O)[C@H](Cc2ccc(CNC(=O)[C@@H]3CC(=O)NC(=O)N3)cc2)NC(=O)[C@H](CO)NC(=O)[C@@H](Cc2cccnc2)NC(=O)[C@@H](Cc2ccc(Cl)cc2)NC(=O)[C@@H](Cc2ccc3ccccc3c2)NC(C)=O)C(=O)N[C@@H](CC(C)C)C(=O)N[C@@H](CCCCNC(C)C)C(=O)N2CCC[C@H]2C(=O)N[C@H](C)C(N)=O)cc1 [listing 1 of 2 here]
Inhibition (Rattus norvegicus): >80%

CC(=O)N[C@H](Cc1ccc2ccccc2c1)C(=O)N[C@H](Cc1ccc(Cl)cc1)C(=O)N[C@H](Cc1cccnc1)C(=O)N[C@@H](CO)C(=O)N[C@@H](Cc1ccc(NC(=O)[C@@H]2CC(=O)NC(=O)N2)cc1)C(=O)N[C@H](Cc1ccc(NC(=O)[C@@H]2CC(=O)NC(=O)N2)cc1)C(=O)N[C@@H](CC(C)C)C(=O)N[C@@H](CCCCNC(C)C)C(=O)N1CCC[C@H]1C(=O)N[C@H](C)C(N)=O
pIC50 [1]: 7.97
Kb [2]: 1 nM

CC(=O)NCc1ccc(C[C@@H](NC(=O)[C@H](Cc2ccc(NC(=O)[C@@H]3CC(=O)NC(=O)N3)cc2)NC(=O)[C@H](CO)NC(=O)[C@@H](Cc2cccnc2)NC(=O)[C@@H](Cc2ccc(Cl)cc2)NC(=O)[C@@H](Cc2ccc3ccccc3c2)NC(C)=O)C(=O)N[C@@H](CC(C)C)C(=O)N[C@@H](CCCCNC(C)C)C(=O)N2CCC[C@H]2C(=O)N[C@H](C)C(N)=O)cc1 [listing 1 of 2 here]
Inhibition (Rattus norvegicus): >80%

CC(=O)N[C@H](Cc1ccc2ccccc2c1)C(=O)N[C@H](Cc1ccc(Cl)cc1)C(=O)N[C@H](Cc1cccnc1)C(=O)N[C@@H](CO)C(=O)N(C)[C@@H](Cc1ccc(O)cc1)C(=O)N[C@H](CC(N)=O)C(=O)N[C@@H](CC(C)C)C(=O)N[C@@H](CCCCNC(C)C)C(=O)N1CCC[C@H]1C(=O)N[C@H](C)C(N)=O [ABARELIX] (Ac-[d2Nal][dPhe(4-Cl)][d3Pal]S[NMeY][dN]L[Lys(iPr)]P[dA]-NH2)
pIC50 [1]: 8.46
Kb [2]: 0.794 nM

CCNC(=O)[C@@H]1CCCN1C(=O)[C@H](CCCCNC(C)C)NC(=O)[C@H](CC(C)C)NC(=O)[C@@H](Cc1ccc(CNC(N)=O)cc1)NC(=O)[C@H](Cc1ccc(NC(=O)[C@@H]2CC(=O)NC(=O)N2)cc1)NC(=O)[C@H](CO)NC(=O)[C@@H](Cc1cccnc1)NC(=O)[C@@H](Cc1ccc(Cl)cc1)NC(=O)[C@@H](Cc1ccc2ccccc2c1)NC(C)=O
pIC50 [1]: 8.06
Kb [2]: 0.631 nM

CC(=O)N[C@H](Cc1ccc2ccccc2c1)C(=O)N[C@H](Cc1ccc(Cl)cc1)C(=O)N[C@H](Cc1cccnc1)C(=O)N[C@@H](CO)C(=O)N[C@@H](Cc1ccc(NC(=O)[C@@H]2CC(=O)NC(=O)N2)cc1)C(=O)N[C@H](Cc1ccc(CNC(N)=O)cc1)C(=O)N[C@@H](CC(C)C)C(=O)N[C@@H](CCCCNC(C)C)C(=O)N1CCC[C@H]1C(=O)N[C@H](C)C(N)=O
pIC50 [1]: 8.25
Kb [2]: 1.26 nM

CC(=O)NCc1ccc(C[C@@H](NC(=O)[C@H](Cc2ccc(NC(=O)[C@@H]3CC(=O)NC(=O)N3)cc2)NC(=O)[C@H](CO)NC(=O)[C@@H](Cc2cccnc2)NC(=O)[C@@H](Cc2ccc(Cl)cc2)NC(=O)[C@@H](Cc2ccc3ccccc3c2)NC(C)=O)C(=O)N[C@@H](CC(C)C)C(=O)N[C@@H](CCCCNC(C)C)C(=O)N2CCC[C@H]2C(=O)N[C@H](C)C(N)=O)cc1 [listing 2 of 2 here]
pIC50 [1]: 8.02
Kb [2]: 1 nM

CC(=O)Nc1ccc(C[C@H](NC(=O)[C@H](CO)NC(=O)[C@@H](Cc2cccnc2)NC(=O)[C@@H](Cc2ccc(Cl)cc2)NC(=O)[C@@H](Cc2ccc3ccccc3c2)NC(C)=O)C(=O)N[C@H](Cc2ccc(CNC(N)=O)cc2)C(=O)N[C@@H](CC(C)C)C(=O)N[C@@H](CCCCNC(C)C)C(=O)N2CCC[C@H]2C(=O)N[C@H](C)C(N)=O)cc1
pIC50 [1]: 8.19
Kb [2]: 0.631 nM

CC(=O)NCc1ccc(C[C@@H](NC(=O)[C@H](Cc2ccc(NC(=O)[C@H]3CC(=O)NC(=O)N3)cc2)NC(=O)[C@H](CO)NC(=O)[C@@H](Cc2cccnc2)NC(=O)[C@@H](Cc2ccc(Cl)cc2)NC(=O)[C@@H](Cc2ccc3ccccc3c2)NC(C)=O)C(=O)N[C@@H](CC(C)C)C(=O)N[C@@H](CCCCNC(C)C)C(=O)N2CCC[C@H]2C(=O)N[C@H](C)C(N)=O)cc1 [listing 2 of 2 here]
Inhibition (Rattus norvegicus): >80%

CCN=C(NCC)NCCCC[C@H](NC(=O)[C@H](CC(C)C)NC(=O)[C@@H](CCCCNC(=NCC)NCC)NC(=O)[C@H](Cc1ccc(O)cc1)NC(=O)[C@H](CO)NC(=O)[C@@H](Cc1cccnc1)NC(=O)[C@@H](Cc1ccc(Cl)cc1)NC(=O)[C@@H](Cc1ccc2ccccc2c1)NC(C)=O)C(=O)N1CCC[C@H]1C(=O)N[C@H](C)C(N)=O [GANIRELIX ACETATE] (Ac-[d2Nal][dPhe(4-Cl)][d3Pal]SY[d(hArg(Et2))]L[hArg(Et2)]P[dA]-NH2)
pIC50 [1]: 8.44
Kb [2]: 0.501 nM

CC(=O)N[C@H](Cc1ccc2ccccc2c1)C(=O)N[C@H](Cc1ccc(Cl)cc1)C(=O)N[C@H](Cc1cccnc1)C(=O)N[C@@H](CO)C(=O)N[C@@H](Cc1ccc(NC(=O)[C@@H]2CC(=O)NC(=O)N2)cc1)C(=O)N[C@H](Cc1ccc2ccccc2c1)C(=O)N[C@@H](CC(C)C)C(=O)N[C@@H](CCCCNC(C)C)C(=O)N1CCC[C@H]1C(=O)N[C@H](C)C(N)=O
pIC50 [1]: 7.89

CC(=O)N[C@H](Cc1ccc2ccccc2c1)C(=O)N[C@H](Cc1ccc(Cl)cc1)C(=O)N[C@H](Cc1cccnc1)C(=O)N[C@@H](CO)C(=O)N[C@@H](Cc1ccc(NC(=O)[C@@H]2CC(=O)NC(=O)N2)cc1)C(=O)N[C@H](Cc1ccc(NC(N)=O)cc1)C(=O)N[C@@H](CC(C)C)C(=O)N[C@@H](CCCCNC(C)C)C(=O)N1CCC[C@H]1C(=O)N[C@@H](C)CO
Inhibition (Rattus norvegicus): >80%

CC(=O)Nc1ccc(C[C@@H](NC(=O)[C@H](Cc2ccc(NC(=O)c3cc(=O)[nH]c(=O)[nH]3)cc2)NC(=O)[C@H](CO)NC(=O)[C@@H](Cc2cccnc2)NC(=O)[C@@H](Cc2ccc(Cl)cc2)NC(=O)[C@@H](Cc2ccc3ccccc3c2)NC(C)=O)C(=O)N[C@@H](CC(C)C)C(=O)N[C@@H](CCCCNC(C)C)C(=O)N2CCC[C@H]2C(=O)N[C@H](C)C(N)=O)cc1
pIC50 [1]: 7.97

CC(=O)Nc1ccc(C[C@@H](NC(=O)[C@H](Cc2ccc(CNC(=O)[C@@H]3CC(=O)NC(=O)N3)cc2)NC(=O)[C@H](CO)NC(=O)[C@@H](Cc2cccnc2)NC(=O)[C@@H](Cc2ccc(Cl)cc2)NC(=O)[C@@H](Cc2ccc3ccccc3c2)NC(C)=O)C(=O)N[C@@H](CC(C)C)C(=O)N[C@@H](CCCCNC(C)C)C(=O)N2CCC[C@H]2C(=O)N[C@H](C)C(N)=O)cc1 [listing 2 of 2 here]
pIC50 [1]: 8.10
Kb [2]: 0.316 nM

CC(=O)N[C@H](Cc1ccc2ccccc2c1)C(=O)N[C@H](Cc1ccc(Cl)cc1)C(=O)N[C@H](Cc1cccnc1)C(=O)N[C@@H](CO)C(=O)N[C@@H](Cc1ccc(NC(=O)[C@@H]2CC(=O)NC(=O)N2)cc1)C(=O)N[C@H](Cc1cccnc1)C(=O)N[C@@H](CC(C)C)C(=O)N[C@@H](CCCCNC(C)C)C(=O)N1CCC[C@H]1C(=O)N[C@H](C)C(N)=O
pIC50 [1]: 8.55
Kb [2]: 2 nM

CC(=O)N[C@H](Cc1ccc2ccccc2c1)C(=O)N[C@H](Cc1ccc(Cl)cc1)C(=O)N[C@H](Cc1cccnc1)C(=O)N[C@@H](CO)C(=O)N[C@@H](Cc1ccc(NC(=O)[C@@H]2CC(=O)NC(=O)N2)cc1)C(=O)N[C@H](CCCNC(N)=O)C(=O)N[C@@H](CC(C)C)C(=O)N[C@@H](CCCCNC(C)C)C(=O)N1CCC[C@H]1C(=O)N[C@H](C)C(N)=O
pIC50 [1]: 8.24
Kb [2]: 0.794 nM

CC(=O)N[C@H](Cc1ccc2ccccc2c1)C(=O)N[C@H](Cc1ccc(Cl)cc1)C(=O)N[C@H](Cc1cccnc1)C(=O)N[C@@H](CO)C(=O)N[C@@H](Cc1ccc(NC(=O)[C@H]2CC(=O)NC(=O)N2)cc1)C(=O)N[C@H](Cc1ccc(CNC(N)=O)cc1)C(=O)N[C@@H](CC(C)C)C(=O)N[C@@H](CCCCNC(C)C)C(=O)N1CCC[C@H]1C(=O)N[C@H](C)C(N)=O
pIC50 [1]: 8.11
